ChEMBL document CHEMBL2346519, “Substituted indolin-2-ones as p90 ribosomal S6 protein kinase 2 (RSK2) inhibitors: Molecular docking simulation and structure-activity relationship analysis” (Bioorg Med Chem, 2013)

Assays:
[1] = target: Tyrosine-protein kinase Lyn (Homo sapiens) (UniProt P07948); experiment: Inhibition of LYNA (unknown origin) at 3 uM after 10 mins by mobility shift assay relative to control
[2] = target: Mitogen-activated protein kinase 9 (Homo sapiens) (UniProt P45984); experiment: Inhibition of JNK2 (unknown origin) at 3 uM after 10 mins by mobility shift assay relative to control
Mitogen-activated protein kinase 9 (Homo sapiens), sequence (P45984 whole entry, looked up): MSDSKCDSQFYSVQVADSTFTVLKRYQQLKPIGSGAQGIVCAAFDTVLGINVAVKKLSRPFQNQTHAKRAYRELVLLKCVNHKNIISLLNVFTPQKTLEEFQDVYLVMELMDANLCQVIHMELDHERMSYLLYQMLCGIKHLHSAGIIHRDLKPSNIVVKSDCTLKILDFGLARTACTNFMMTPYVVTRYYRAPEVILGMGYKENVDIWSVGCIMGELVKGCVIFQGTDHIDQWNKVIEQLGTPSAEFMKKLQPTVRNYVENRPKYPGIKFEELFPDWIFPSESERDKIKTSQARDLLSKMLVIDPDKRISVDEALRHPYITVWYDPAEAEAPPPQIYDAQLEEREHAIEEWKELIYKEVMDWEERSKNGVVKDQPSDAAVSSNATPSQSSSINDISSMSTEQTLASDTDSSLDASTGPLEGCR

[3] = target: Hepatocyte growth factor receptor (Homo sapiens) (UniProt P08581); experiment: Inhibition of c-MET (unknown origin) at 3 uM after 10 mins by mobility shift assay relative to control
[4] = target: Proto-oncogene tyrosine-protein kinase Src (Homo sapiens) (UniProt P12931); experiment: Inhibition of SRC (unknown origin) at 3 uM after 10 mins by mobility shift assay relative to control
Proto-oncogene tyrosine-protein kinase Src (Homo sapiens), sequence (P12931 2-536 limits assumed): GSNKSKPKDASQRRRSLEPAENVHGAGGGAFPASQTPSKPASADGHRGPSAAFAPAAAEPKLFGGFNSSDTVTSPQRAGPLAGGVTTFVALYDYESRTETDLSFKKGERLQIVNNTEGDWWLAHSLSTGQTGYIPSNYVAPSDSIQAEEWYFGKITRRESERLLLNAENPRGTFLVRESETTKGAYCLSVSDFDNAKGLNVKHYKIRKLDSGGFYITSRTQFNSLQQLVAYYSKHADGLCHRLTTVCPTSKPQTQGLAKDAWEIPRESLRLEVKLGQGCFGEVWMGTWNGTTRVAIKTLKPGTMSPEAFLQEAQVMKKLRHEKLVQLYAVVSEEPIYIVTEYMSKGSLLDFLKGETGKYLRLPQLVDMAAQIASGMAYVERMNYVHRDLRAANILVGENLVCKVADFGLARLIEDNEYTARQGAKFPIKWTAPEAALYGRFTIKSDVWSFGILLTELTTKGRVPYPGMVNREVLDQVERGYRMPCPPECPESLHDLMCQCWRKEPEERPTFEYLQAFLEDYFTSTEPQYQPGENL

[5] = target: Mitogen-activated protein kinase 9 (Homo sapiens) (UniProt P45984); experiment: Inhibition of JNK2 (unknown origin) at 10 uM after 10 mins by mobility shift assay relative to control
[6] = target: Tyrosine-protein kinase ABL1 (Homo sapiens) (UniProt P00519); experiment: Inhibition of ABL (unknown origin) at 10 uM after 10 mins by mobility shift assay relative to control
[7] = target: Fibroblast growth factor receptor 1 (Homo sapiens) (UniProt P11362); settings: 10 uM
[8] = target: Tyrosine-protein kinase Lck (Homo sapiens) (UniProt P06239); settings: 10 uM
[9] = target: Tyrosine-protein kinase ABL1 (Homo sapiens) (UniProt P00519); experiment: Inhibition of ABL (unknown origin) at 3 uM after 10 mins by mobility shift assay relative to control
[10] = target: Ribosomal protein S6 kinase beta-1 (Homo sapiens) (UniProt P23443); experiment: Inhibition of p70S6K (unknown origin) at 10 uM after 10 mins by mobility shift assay relative to control
Ribosomal protein S6 kinase beta-1 (Homo sapiens), sequence (P23443 whole entry, looked up): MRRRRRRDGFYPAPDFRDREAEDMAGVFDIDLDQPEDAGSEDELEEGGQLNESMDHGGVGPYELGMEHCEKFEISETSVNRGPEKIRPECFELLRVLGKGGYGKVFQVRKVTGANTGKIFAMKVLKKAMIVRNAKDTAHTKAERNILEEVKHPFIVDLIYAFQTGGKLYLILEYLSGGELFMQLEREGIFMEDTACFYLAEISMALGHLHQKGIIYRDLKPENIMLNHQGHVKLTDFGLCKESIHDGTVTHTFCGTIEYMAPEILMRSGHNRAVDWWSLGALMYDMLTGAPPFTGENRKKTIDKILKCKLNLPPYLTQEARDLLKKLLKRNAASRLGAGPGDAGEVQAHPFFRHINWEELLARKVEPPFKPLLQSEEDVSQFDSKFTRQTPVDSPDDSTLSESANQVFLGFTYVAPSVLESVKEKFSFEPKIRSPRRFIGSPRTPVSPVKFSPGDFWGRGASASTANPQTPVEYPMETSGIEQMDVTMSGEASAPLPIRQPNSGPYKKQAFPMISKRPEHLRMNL

[11] = target: T1, RAC-alpha serine/threonine-protein kinase (Homo sapiens, UniProt P31749); experiment: Inhibition of AKT1 (unknown origin) at 10 uM after 10 mins by mobility shift assay relative to control
T1 sequence (P31749 whole entry): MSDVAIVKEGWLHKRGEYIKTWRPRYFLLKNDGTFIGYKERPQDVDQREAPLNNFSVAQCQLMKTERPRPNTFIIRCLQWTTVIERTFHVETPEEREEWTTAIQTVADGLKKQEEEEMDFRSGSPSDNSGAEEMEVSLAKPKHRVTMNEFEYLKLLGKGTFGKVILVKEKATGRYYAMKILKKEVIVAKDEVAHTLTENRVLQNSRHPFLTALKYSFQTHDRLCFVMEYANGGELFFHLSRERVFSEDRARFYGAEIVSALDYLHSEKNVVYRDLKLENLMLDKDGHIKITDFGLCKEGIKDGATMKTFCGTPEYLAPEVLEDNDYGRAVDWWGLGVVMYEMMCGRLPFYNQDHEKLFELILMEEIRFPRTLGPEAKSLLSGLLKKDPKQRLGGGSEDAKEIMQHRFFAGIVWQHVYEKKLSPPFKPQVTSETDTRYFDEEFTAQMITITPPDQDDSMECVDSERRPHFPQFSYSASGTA

[12] = target: Vascular endothelial growth factor receptor 2 (Homo sapiens) (UniProt P35968); settings: 10 uM
[13] = target: Glycogen synthase kinase-3 beta (Homo sapiens) (UniProt P49841); settings: 3 uM
[14] = target: Protein kinase C alpha type (Homo sapiens) (UniProt P17252); experiment: Inhibition of PKC alpha (unknown origin) using PIP2 as substrate at 10 uM after 1 hr by Kinase-Glo assay relative to control
[15] = target: T1, RAC-alpha serine/threonine-protein kinase; experiment: Inhibition of AKT1 (unknown origin) at 3 uM after 10 mins by mobility shift assay relative to control
[16] = target: Glycogen synthase kinase-3 beta (Homo sapiens) (UniProt P49841); settings: 10 uM
PC-3 = experiment: Cytotoxicity against human PC3 cells assessed as growth inhibition after 48 hrs by MTT assay; assay type: functional, cell-based; settings: PC-3, 48 h
Summary of the method: (§1)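 MCF-7 cells grown in DMEM plus 10% FBS and PC 3 cells in F-12K, both seeded at 5 × 10^3 per well. Cells were exposed to compounds at various concentrations for 48 h. MTT was then added for 4 h at 37 °C in 5% CO2, formazan was dissolved in DMSO, and absorbance was read at 570 nm. IC50 was taken from inhibition curves of three independent experiments and measured only where inhibition at 100 µM exceeded 50%.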

MCF7 = experiment: Cytotoxicity against human MCF7 cells assessed as growth inhibition after 48 hrs by MTT assay; assay type: functional, cell-based; settings: MCF7, 48 h; summary of the method: as §1
[17] = target: Mast/stem cell growth factor receptor Kit (Homo sapiens) (UniProt P10721); settings: 3 uM
[18] = target: T2, Mitogen-activated protein kinase 14 (Homo sapiens, UniProt Q16539); settings: 10 uM
T2 sequence (Q16539 whole entry): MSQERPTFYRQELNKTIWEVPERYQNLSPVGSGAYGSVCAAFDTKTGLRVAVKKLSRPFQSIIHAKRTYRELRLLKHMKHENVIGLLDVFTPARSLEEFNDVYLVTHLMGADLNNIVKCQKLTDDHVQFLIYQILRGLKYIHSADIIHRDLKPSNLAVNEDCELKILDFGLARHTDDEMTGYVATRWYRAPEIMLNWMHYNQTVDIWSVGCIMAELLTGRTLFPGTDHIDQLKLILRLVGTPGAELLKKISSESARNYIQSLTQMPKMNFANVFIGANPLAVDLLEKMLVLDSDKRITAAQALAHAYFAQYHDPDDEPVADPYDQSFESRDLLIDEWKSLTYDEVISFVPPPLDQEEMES

[19] = target: Fibroblast growth factor receptor 3 (Homo sapiens) (UniProt P22607); settings: 10 uM
Fibroblast growth factor receptor 3 (Homo sapiens), sequence (P22607 23-806 limits assumed): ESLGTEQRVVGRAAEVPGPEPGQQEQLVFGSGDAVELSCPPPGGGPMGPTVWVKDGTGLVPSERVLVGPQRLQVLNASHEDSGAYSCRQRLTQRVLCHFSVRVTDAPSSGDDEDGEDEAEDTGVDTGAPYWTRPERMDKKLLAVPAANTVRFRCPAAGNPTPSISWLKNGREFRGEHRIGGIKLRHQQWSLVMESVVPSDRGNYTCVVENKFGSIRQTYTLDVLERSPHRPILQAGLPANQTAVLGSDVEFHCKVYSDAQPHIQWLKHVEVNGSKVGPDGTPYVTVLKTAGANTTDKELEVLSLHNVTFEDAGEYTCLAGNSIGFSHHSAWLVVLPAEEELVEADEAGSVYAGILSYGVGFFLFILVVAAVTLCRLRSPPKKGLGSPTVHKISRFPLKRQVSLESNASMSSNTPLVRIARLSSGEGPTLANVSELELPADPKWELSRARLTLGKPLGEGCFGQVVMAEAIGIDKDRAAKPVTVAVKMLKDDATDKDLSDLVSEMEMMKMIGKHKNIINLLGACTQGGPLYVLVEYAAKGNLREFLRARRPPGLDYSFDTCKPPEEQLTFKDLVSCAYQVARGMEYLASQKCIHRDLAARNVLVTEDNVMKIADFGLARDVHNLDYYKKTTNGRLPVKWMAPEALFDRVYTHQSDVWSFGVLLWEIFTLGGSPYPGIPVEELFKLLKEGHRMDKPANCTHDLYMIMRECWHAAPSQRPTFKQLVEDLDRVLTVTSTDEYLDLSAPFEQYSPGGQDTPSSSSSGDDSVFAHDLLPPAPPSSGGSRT

[20] = target: 3-phosphoinositide-dependent protein kinase 1 (Homo sapiens) (UniProt O15530); experiment: Inhibition of PDK1 (unknown origin) at 10 uM after 10 mins by mobility shift assay relative to control
[21] = target: Aurora kinase B (Homo sapiens) (UniProt Q96GD4); experiment: Inhibition of Aurora B (unknown origin) at 3 uM after 10 mins by mobility shift assay relative to control
[22] = target: Platelet-derived growth factor receptor alpha (Homo sapiens) (UniProt P16234); experiment: Inhibition of PDGFRalpha (unknown origin) at 10 uM after 10 mins by mobility shift assay relative to control
Platelet-derived growth factor receptor alpha (Homo sapiens), sequence (P16234 whole entry): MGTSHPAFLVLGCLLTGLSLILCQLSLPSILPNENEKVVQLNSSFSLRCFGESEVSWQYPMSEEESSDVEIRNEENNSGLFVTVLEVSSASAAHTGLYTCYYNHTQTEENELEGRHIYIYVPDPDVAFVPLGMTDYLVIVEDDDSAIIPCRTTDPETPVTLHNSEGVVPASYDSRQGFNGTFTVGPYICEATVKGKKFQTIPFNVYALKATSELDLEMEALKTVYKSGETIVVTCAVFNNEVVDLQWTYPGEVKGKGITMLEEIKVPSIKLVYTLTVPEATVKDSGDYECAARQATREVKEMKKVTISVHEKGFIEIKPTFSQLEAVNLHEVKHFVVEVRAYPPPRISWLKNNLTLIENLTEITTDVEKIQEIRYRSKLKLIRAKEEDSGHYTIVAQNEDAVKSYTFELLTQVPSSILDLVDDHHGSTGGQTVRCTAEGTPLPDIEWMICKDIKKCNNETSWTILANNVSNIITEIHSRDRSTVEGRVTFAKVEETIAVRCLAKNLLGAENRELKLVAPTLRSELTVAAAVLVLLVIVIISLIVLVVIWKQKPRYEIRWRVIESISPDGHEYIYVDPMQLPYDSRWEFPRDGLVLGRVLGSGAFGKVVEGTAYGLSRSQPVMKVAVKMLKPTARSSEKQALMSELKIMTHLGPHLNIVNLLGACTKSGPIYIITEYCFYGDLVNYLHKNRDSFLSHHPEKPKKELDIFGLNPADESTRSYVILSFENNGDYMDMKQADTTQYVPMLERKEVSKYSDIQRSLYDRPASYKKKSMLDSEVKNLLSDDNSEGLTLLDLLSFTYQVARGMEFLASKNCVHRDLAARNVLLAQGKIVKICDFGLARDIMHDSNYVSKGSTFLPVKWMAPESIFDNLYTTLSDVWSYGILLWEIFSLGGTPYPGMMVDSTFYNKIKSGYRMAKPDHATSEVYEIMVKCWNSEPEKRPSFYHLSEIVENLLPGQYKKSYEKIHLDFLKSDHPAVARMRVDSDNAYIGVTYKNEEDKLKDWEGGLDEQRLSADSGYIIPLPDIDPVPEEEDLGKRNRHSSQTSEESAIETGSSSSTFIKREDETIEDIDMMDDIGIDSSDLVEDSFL

[23] = target: 3-phosphoinositide-dependent protein kinase 1 (Homo sapiens) (UniProt O15530); experiment: Inhibition of PDK1 (unknown origin) at 3 uM after 10 mins by mobility shift assay relative to control
[24] = target: Ribosomal protein S6 kinase beta-1 (Homo sapiens) (UniProt P23443); settings: 3 uM
[25] = target: Aurora kinase B (Homo sapiens) (UniProt Q96GD4); experiment: Inhibition of Aurora B (unknown origin) at 10 uM after 10 mins by mobility shift assay relative to control
[26] = target: Fibroblast growth factor receptor 1 (Homo sapiens) (UniProt P11362); settings: 3 uM
[27] = target: Mitogen-activated protein kinase 3 (Homo sapiens) (UniProt P27361); experiment: Inhibition of ERK1 (unknown origin) at 10 uM after 10 mins by mobility shift assay relative to control
[28] = target: Mitogen-activated protein kinase 3 (Homo sapiens) (UniProt P27361); settings: 3 uM
[29] = target: Serine/threonine-protein kinase pim-1 (Homo sapiens) (UniProt P11309); experiment: Inhibition of PIM1 (unknown origin) at 10 uM after 10 mins by mobility shift assay relative to control
[30] = target: Hepatocyte growth factor receptor (Homo sapiens) (UniProt P08581); experiment: Inhibition of c-MET (unknown origin) at 10 uM after 10 mins by mobility shift assay relative to control
[31] = target: Serine/threonine-protein kinase pim-1 (Homo sapiens) (UniProt P11309); experiment: Inhibition of PIM1 (unknown origin) at 3 uM after 10 mins by mobility shift assay relative to control
[32] = target: Ribosomal protein S6 kinase alpha-5 (Homo sapiens) (UniProt O75582); settings: 3 uM
[33] = target: T1, RAC-alpha serine/threonine-protein kinase; experiment: Inhibition of AKT1 (unknown origin) after 10 mins by mobility shift assay
[34] = target: Mast/stem cell growth factor receptor Kit (Homo sapiens) (UniProt P10721); experiment: Inhibition of cKit (unknown origin) at 10 uM after 10 mins by mobility shift assay relative to control
[35] = target: T3, Ribosomal protein S6 kinase alpha-3 (Homo sapiens, UniProt P51812); experiment: Inhibition of RSK2 (unknown origin) using AKRRRLSSLRA as substrate after 60 mins by fluorescence assay
T3 sequence (P51812 whole entry): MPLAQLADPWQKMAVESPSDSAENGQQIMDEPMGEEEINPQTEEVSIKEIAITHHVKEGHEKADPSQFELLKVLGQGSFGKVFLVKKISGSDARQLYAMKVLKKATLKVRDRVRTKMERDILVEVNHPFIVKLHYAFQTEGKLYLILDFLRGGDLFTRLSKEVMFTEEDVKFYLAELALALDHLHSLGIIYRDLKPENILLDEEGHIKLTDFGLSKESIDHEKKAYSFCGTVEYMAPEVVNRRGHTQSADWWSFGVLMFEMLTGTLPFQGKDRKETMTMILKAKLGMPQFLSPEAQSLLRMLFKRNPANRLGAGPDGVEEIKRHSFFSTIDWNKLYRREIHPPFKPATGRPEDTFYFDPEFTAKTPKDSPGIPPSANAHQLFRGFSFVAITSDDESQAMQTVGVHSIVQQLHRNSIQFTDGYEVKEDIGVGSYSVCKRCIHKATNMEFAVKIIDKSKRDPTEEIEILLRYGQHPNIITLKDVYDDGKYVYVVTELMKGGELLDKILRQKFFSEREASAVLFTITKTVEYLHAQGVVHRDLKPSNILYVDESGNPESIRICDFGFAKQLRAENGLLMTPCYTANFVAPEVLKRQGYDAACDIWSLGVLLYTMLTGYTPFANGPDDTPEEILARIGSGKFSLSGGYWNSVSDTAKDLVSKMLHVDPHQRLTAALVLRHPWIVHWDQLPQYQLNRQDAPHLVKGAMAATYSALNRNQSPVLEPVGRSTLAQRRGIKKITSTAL

[36] = target: T2, Mitogen-activated protein kinase 14; settings: 3 uM
[37] = target: T2, Mitogen-activated protein kinase 14; experiment: Inhibition of p38alpha (unknown origin) after 10 mins by mobility shift assay
[38] = target: Fibroblast growth factor receptor 3 (Homo sapiens) (UniProt P22607); settings: 3 uM
[39] = target: Tyrosine-protein kinase Lck (Homo sapiens) (UniProt P06239); settings: 3 uM
[40] = target: Proto-oncogene tyrosine-protein kinase Src (Homo sapiens) (UniProt P12931); settings: 10 uM
[41] = target: Vascular endothelial growth factor receptor 2 (Homo sapiens) (UniProt P35968); experiment: Inhibition of KDR (unknown origin) at 3 uM after 10 mins by mobility shift assay relative to control
[42] = target: Protein kinase C alpha type (Homo sapiens) (UniProt P17252); experiment: Inhibition of PKC alpha (unknown origin) using PIP2 as substrate at 3 uM after 1 hr by Kinase-Glo assay relative to control
[43] = target: Platelet-derived growth factor receptor alpha (Homo sapiens) (UniProt P16234); experiment: Inhibition of PDGFRalpha (unknown origin) at 3 uM after 10 mins by mobility shift assay relative to control
[44] = target: T3, Ribosomal protein S6 kinase alpha-3; experiment: Inhibition of RSK2 (unknown origin) using AKRRRLSSLRA as substrate at 10 uM after 60 mins by fluorescence assay relative to control
[45] = target: Ribosomal protein S6 kinase alpha-5 (Homo sapiens) (UniProt O75582); experiment: Inhibition of MSK1 (unknown origin) at 10 uM after 10 mins by mobility shift assay relative to control
[46] = target: Tyrosine-protein kinase Lyn (Homo sapiens) (UniProt P07948); experiment: Inhibition of LYN-A (unknown origin) at 10 uM after 10 mins by mobility shift assay relative to control
[47] = target: T3, Ribosomal protein S6 kinase alpha-3; settings: 3 uM

- inhibition [1]: 25%
- inhibition [2]: 36%
- inhibition [3]: 12%
- inhibition [4]: 30%
- inhibition [5]: 71%
- inhibition [6]: 67%
- inhibition [7]: 65%
- inhibition [8]: 55%
- inhibition [9]: 43%
- inhibition [10]: 71%
- inhibition [11]: 8.3%
- inhibition [12]: 65%
- inhibition [13]: 37%
- inhibition [14]: 13%
- inhibition [15]: 7.8%
- inhibition [16]: 40%
- inhibition [17]: 55%
- inhibition [18]: 27%
- inhibition [19]: 65%
- inhibition [20]: 6.2%
- inhibition [21]: 25%
- inhibition [22]: 38%
- inhibition [23]: 6.7%
- inhibition [24]: 44%
- inhibition [25]: 34%
- inhibition [26]: 44%
- inhibition [27]: 57%
- inhibition [28]: 31%
- inhibition [29]: 4.7%
- inhibition [30]: 16%
- inhibition [31]: 4.2%
- inhibition [32]: 31%
- IC50 [33]: 11 nM
- inhibition [34]: 64%
- IC50 [35]: 500 nM
- inhibition [36]: 19%
- IC50 [37]: 11 nM
- inhibition [38]: 44%
- inhibition [39]: 31%
- inhibition [40]: 55%
- inhibition [41]: 39%
- inhibition [42]: 4.4%
- inhibition [43]: 20%
- inhibition [44]: 93.4%
- inhibition [45]: 33%
- inhibition [46]: 49%
- inhibition [47]: 61%
Structure (SMILES): O=C1Nc2ccccc2/C1=C/c1c[nH]nc1-c1ccccc1[N+](=O)[O-]
- IC50 (PC-3): 9320 nM
- IC50 (MCF7): 14800 nM
